Published values collected from several papers.
Each line is one published result; the experiments were not run side by side.
Target: Phosphorylase b kinase gamma catalytic chain, skeletal muscle/heart isoform (PHKG1, Homo sapiens, UniProt Q16816)

Compound | read-out | action | method | concentration | quantity | value
O=C(Nc1cnn(-c2csc(C(=O)NC3COC3)c2)c1)Nc1c(F)cccc1Cl | enzyme activity | inhibitor | – | 5 µM | remaining activity | 91.2%
Cc1c(C(=O)O)cc(-c2ccc(C3CCNCC3)cc2)c2ccc(-c3ccc(C(F)(F)F)cc3)cc12 | cell-free assay | – | competition with immobilised ligand | 1 µM | remaining binding | 100%
CCCCNc1ncc2c(-c3ccc(F)cc3)nn(C[C@H]3CC[C@H](N)CC3)c2n1 | target engagement in cells | inhibitor | chemoproteomics | 20 mM | inhibition | 26.4%
COc1cc(Cl)c(C(=O)N[C@@H](CN[C@H]2CC[C@@H](N)CC2)Cc2ccc(C#N)cc2)cc1-c1ccc(CN[C@H](C)c2ccc(C)cc2)o1 | enzyme activity | inhibitor | – | 1 µM | remaining activity | 68%
Nc1ncnc2occ(-c3ccc(NC(=O)Nc4cc(C(F)(F)F)ccc4F)cc3)c12 | cell-free assay | inhibitor | – | 20 µM | remaining signal | 92%
Cc1ccc(C(=O)Nc2ccc(CN3CCN(C)CC3)c(C(F)(F)F)c2)cc1C#Cc1cnc2cccnn12 | enzyme activity | inhibitor | – | 23.5 nM | remaining activity | 100%
CC/C(=N\NC(=O)NCc1cccc(O)c1)c1ccc(O)c(C)c1O | enzyme activity | inhibitor | – | 0.1 µM | inhibition | -1.8%
O=C1NC(=O)c2cc(Nc3ccc(F)cc3)c(Nc3ccc(F)cc3)cc21 | cell-free assay | – | – | 0.5 µM | remaining signal | 94.8%
O=C(Nc1cnn(-c2csc(C(=O)NC3COC3)c2)c1)Nc1ccccc1Cl | enzyme activity | inhibitor | – | 5 µM | remaining activity | 102%
CC(C)(C)c1nc2c(s1)c1nc(N)ncc1c1ccc(NS(=O)(=O)c3c(F)cccc3F)c(F)c12 | enzyme activity | inhibitor | radiometric | 1 µM | remaining activity | 98%
CS(=O)(=O)c1cc(C2(NC(=O)c3cncc4c3cnn4-c3ccc(F)cc3)CC2)ccn1 | cell-free assay | – | competition with immobilised ligand | 1 µM | remaining binding | 78%
CC(C)(C)C(=O)c1sc(NC2CCCCC2)nc1N | enzyme activity | inhibitor | – | 10 µM | remaining activity | 112%
CN(C)C(=O)Cn1cc(-c2nc([C@@](C)(c3ccc(-c4cnc(N)nc4)cc3)C3CC3)no2)cn1 | cell-free assay | – | competition with immobilised ligand | 1 µM | remaining binding | 77%
CC(C)(O)[C@H]1CC[C@H](Nc2ccc3ncc(-c4cccc(C(F)(F)F)c4)n3n2)CC1 | enzyme activity | inhibitor | – | 1 µM | remaining activity | 84.1%
NS(=O)(=O)c1cc(NC(=O)Cc2ccccc2)ccc1Oc1cccc(Cl)c1 | cell-free assay | – | competition with immobilised ligand | 1 µM | remaining binding | 87%
Cn1c(=O)n(-c2ccc(C(C)(C)C#N)cc2)c2c3cc(-c4cnc5ccccc5c4)ccc3ncc21 | enzyme activity | inhibitor | – | 10 µM | remaining activity | 95%
CCCOc1ccc([C@H]2[C@H](C(=O)O)[C@@H](c3ccc4c(c3)OCO4)CN2CC(=O)Nc2c(CC)cccc2CC)cc1 | cell-free assay | – | competition with immobilised ligand | 1 µM | remaining binding | 99%
COc1cccc2c(NCc3ccccc3)nc(-n3c(N)nc4ccccc43)nc12 | target engagement in cells | inhibitor | chemoproteomics | 20 mM | inhibition | 6.1%
CNC(=O)c1ccc(Nc2ncc(C(F)(F)F)c(NCc3nccnc3N(C)S(C)(=O)=O)n2)cc1 | cell-free assay | – | competition with immobilised ligand | 0.1 µM | remaining binding | 100%
COc1cc2ncnc(Nc3ccc(Oc4ccccc4)cc3C)c2cc1OC | enzyme activity | inhibitor | – | 1 µM | inhibition | -1%
